# Measured values as given in ChEMBL document CHEMBL4130552, “Design, synthesis and biological evaluation of novel benzimidazole amidines as potent multi-target inhibitors for the treatment of non-small cell lung cancer” (Eur J Med Chem, 2018).
# Calls of active or inactive are those of the source. The calls are words filed in the database; no cut-off is given here.
# Molecular target: Cellular tumor antigen p53 (Homo sapiens) (UniProt P04637)
# Experiment: Inhibition of p53 phosphorylation at Ser-15 residue in human A549 cells at 2 times antiproliferative IC50 after 48 hrs by Western blot method
# Type: cell-based
# Details: not given
# Method in brief: (§1)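 Lysis in RIPA buffer (20 mM Tris-HCl pH 7.5, 150 mM NaCl, EDTA, EGTA, 1% NP-40, 1% deoxycholate, protease inhibitors). Blocking 1 h in 4% BSA/TBST, primary antibody overnight at 4 °C, HRP secondary 1 h, chemiluminescence. Densitometry normalised to alpha-tubulin; two independent experiments.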
# Cellular tumor antigen p53 (Homo sapiens), sequence (P04637 whole entry, looked up): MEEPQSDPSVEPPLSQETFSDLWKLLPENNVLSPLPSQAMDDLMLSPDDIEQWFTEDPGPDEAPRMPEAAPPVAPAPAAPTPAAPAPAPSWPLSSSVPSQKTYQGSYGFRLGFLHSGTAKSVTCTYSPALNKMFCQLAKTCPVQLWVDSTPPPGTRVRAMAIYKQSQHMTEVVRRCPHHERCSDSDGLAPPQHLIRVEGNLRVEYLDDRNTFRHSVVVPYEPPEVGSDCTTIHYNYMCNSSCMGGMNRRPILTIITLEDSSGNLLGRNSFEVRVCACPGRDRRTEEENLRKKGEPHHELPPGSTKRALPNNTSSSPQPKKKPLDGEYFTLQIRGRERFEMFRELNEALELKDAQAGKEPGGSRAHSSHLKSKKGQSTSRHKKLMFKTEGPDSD
row,inhibition,SMILES
1,Active,Cl.c1ccc(Cn2cc(COc3ccc(-c4nc5cc(C6=NCCN6)ccc5[nH]4)cc3)nn2)cc1
2,Active,CC(C)NC(=N)c1ccc2[nH]c(-c3ccc(OCc4cn(-c5ccc(Cl)cc5)nn4)cc3)nc2c1.Cl

# Tested on: not listed separately
# Experiment: Selectivity ratio of IC50 for human CFPAC-1 cells to IC50 for human SW620 cells
# Type: functional
# Details: not given
row,SMILES,Ratio IC50
1,Cl.Clc1ccc(Cn2cc(COc3ccc(-c4nc5cc(C6=NCCN6)ccc5[nH]4)cc3)nn2)cc1,>100

# Tested on: A549
# Experiment: Downregulation of PDE5 protein expression in human A549 cells at 2 times antiproliferative IC50 after 48 hrs by Western blot method
# Type: functional, cell-based
# Details: not given
# Method in brief: as §1
row,SMILES,Activity
1,Cl.c1ccc(Cn2cc(COc3ccc(-c4nc5cc(C6=NCCN6)ccc5[nH]4)cc3)nn2)cc1,Active
2,CC(C)NC(=N)c1ccc2[nH]c(-c3ccc(OCc4cn(-c5ccc(Cl)cc5)nn4)cc3)nc2c1.Cl,inactive

# Tested on: CFPAC-1
# Experiment: Antiproliferative activity against human CFPAC-1 cells after 72 hrs by MTT assay
# Type: functional, cell-based
# Details: CFPAC-1, 72 h
# Method in brief: (§2)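 Cells seeded at 5000/well on day 0 in medium with 10% FBS, 2 mM L-glutamine, penicillin/streptomycin, 37 °C, 5% CO2. Compounds added at five 10-fold dilutions with DMSO ≤0.1%, then 72 h exposure. MTT absorbance converted to percentage growth versus untreated wells. IC50 by linear regression between bracketing concentrations. Quadruplicate points, three independent experiments.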
row,SMILES,IC50
1,N=C(N)c1ccc2[nH]c(-c3ccc(OCc4cn(-c5ccccc5)nn4)cc3)nc2c1,29.9 µM
2,N=C(N)c1ccc2[nH]c(-c3ccc(OCc4cn(-c5ccc(C(F)(F)F)cc5)nn4)cc3)nc2c1,2.09 µM
3,N=C(N)c1ccc2[nH]c(-c3ccc(OCc4cn(-c5ccc(Cl)cc5)nn4)cc3)nc2c1,18.5 µM
4,Cl.c1ccc(Cn2cc(COc3ccc(-c4nc5cc(C6=NCCN6)ccc5[nH]4)cc3)nn2)cc1,29.2 µM
5,N=C(N)c1ccc2[nH]c(-c3ccc(OCc4cn(-c5ccc(I)cc5)nn4)cc3)nc2c1,21.5 µM
6,CC(C)NC(=N)c1ccc2[nH]c(-c3ccc(OCc4cn(-c5ccc(Cl)cc5)nn4)cc3)nc2c1.Cl,> 100 µM
7,Cl.Clc1ccc(Cn2cc(COc3ccc(-c4nc5cc(C6=NCCN6)ccc5[nH]4)cc3)nn2)cc1,6.82 µM

# Molecular target: MAP kinase p38 (Homo sapiens, UniProt O15264+Q15759+Q16539+P53778)
# Experiment: Inhibition of p38 phosphorylation at Thr180/Tyr182 residues in human A549 cells at 2 times antiproliferative IC50 after 48 hrs by Western blot method
# Type: cell-based
# Details: not given
# Method in brief: as §1
row,inhibition,SMILES
1,Active,Cl.c1ccc(Cn2cc(COc3ccc(-c4nc5cc(C6=NCCN6)ccc5[nH]4)cc3)nn2)cc1
2,Active,CC(C)NC(=N)c1ccc2[nH]c(-c3ccc(OCc4cn(-c5ccc(Cl)cc5)nn4)cc3)nc2c1.Cl

# Tested on: not listed separately
# Experiment: Selectivity ratio of IC50 for human HeLa cells to IC50 for human SW620 cells
# Type: functional
# Details: not given
row,SMILES,Ratio IC50
1,Cl.Clc1ccc(Cn2cc(COc3ccc(-c4nc5cc(C6=NCCN6)ccc5[nH]4)cc3)nn2)cc1,>100

# Tested on: SW-620
# Experiment: Antiproliferative activity against human SW620 cells after 72 hrs by MTT assay
# Type: functional, cell-based
# Details: SW-620, 72 h
# Method in brief: as §2
row,SMILES,IC50
1,N=C(N)c1ccc2[nH]c(-c3ccc(OCc4cn(-c5ccccc5)nn4)cc3)nc2c1,31.5 µM
2,Cl.c1ccc(Cn2cc(COc3ccc(-c4nc5cc(C6=NCCN6)ccc5[nH]4)cc3)nn2)cc1,28.1 µM
3,CC(C)NC(=N)c1ccc2[nH]c(-c3ccc(OCc4cn(-c5ccc(Cl)cc5)nn4)cc3)nc2c1.Cl,48.7 µM

# Stronger by IC50, values ahead:
row,IC50,SMILES
1,7.57 µM,N=C(N)c1ccc2[nH]c(-c3ccc(OCc4cn(-c5ccc(Cl)cc5)nn4)cc3)nc2c1
2,0.95 µM,N=C(N)c1ccc2[nH]c(-c3ccc(OCc4cn(-c5ccc(I)cc5)nn4)cc3)nc2c1
3,0.36 µM,N=C(N)c1ccc2[nH]c(-c3ccc(OCc4cn(-c5ccc(C(F)(F)F)cc5)nn4)cc3)nc2c1
4,0.05 µM,Cl.Clc1ccc(Cn2cc(COc3ccc(-c4nc5cc(C6=NCCN6)ccc5[nH]4)cc3)nn2)cc1

# Tested on: A549
# Experiment: Induction of apoptosis in human A549 cells assessed as late apoptotic cells at 2 times antiproliferative IC50 after 48 hrs by Annexin V-FITC/propidium iodide staining based fluorescence microscopic method (reference value: 0%)
# Type: functional
# Details: not given
row,SMILES,Activity
1,Cl.c1ccc(Cn2cc(COc3ccc(-c4nc5cc(C6=NCCN6)ccc5[nH]4)cc3)nn2)cc1,16.37%
2,CC(C)NC(=N)c1ccc2[nH]c(-c3ccc(OCc4cn(-c5ccc(Cl)cc5)nn4)cc3)nc2c1.Cl,40%

# Tested on: A549
# Experiment: Downregulation of TGM2 protein expression in human A549 cells at 2 times antiproliferative IC50 after 48 hrs by Western blot method
# Type: functional, cell-based
# Details: not given
# Method in brief: as §1
row,SMILES,Activity
1,Cl.c1ccc(Cn2cc(COc3ccc(-c4nc5cc(C6=NCCN6)ccc5[nH]4)cc3)nn2)cc1,Active
2,CC(C)NC(=N)c1ccc2[nH]c(-c3ccc(OCc4cn(-c5ccc(Cl)cc5)nn4)cc3)nc2c1.Cl,inactive

# Tested on: A549
# Experiment: Antiproliferative activity against human A549 cells after 72 hrs by MTT assay
# Type: functional, cell-based
# Details: A549, 72 h
# Method in brief: as §2
row,SMILES,IC50
1,N=C(N)c1ccc2[nH]c(-c3ccc(OCc4cn(-c5ccccc5)nn4)cc3)nc2c1,53.3 µM
2,Cl.c1ccc(Cn2cc(COc3ccc(-c4nc5cc(C6=NCCN6)ccc5[nH]4)cc3)nn2)cc1,0.07 µM
3,CC(C)NC(=N)c1ccc2[nH]c(-c3ccc(OCc4cn(-c5ccc(Cl)cc5)nn4)cc3)nc2c1.Cl,0.05 µM

# Other lines, results leading:
row,IC50,SMILES
1,0.05 µM,N=C(N)c1ccc2[nH]c(-c3ccc(OCc4cn(-c5ccc(Cl)cc5)nn4)cc3)nc2c1
2,0.45 µM,N=C(N)c1ccc2[nH]c(-c3ccc(OCc4cn(-c5ccc(I)cc5)nn4)cc3)nc2c1
3,0.84 µM,N=C(N)c1ccc2[nH]c(-c3ccc(OCc4cn(-c5ccc(C(F)(F)F)cc5)nn4)cc3)nc2c1
4,9.34 µM,Cl.Clc1ccc(Cn2cc(COc3ccc(-c4nc5cc(C6=NCCN6)ccc5[nH]4)cc3)nn2)cc1

# Tested on: A549
# Experiment: Induction of apoptosis in human A549 cells assessed as viable cells at 2 times antiproliferative IC50 after 48 hrs by Annexin V-FITC/propidium iodide staining based fluorescence microscopic method (reference value: 99.48%)
# Type: functional
# Details: not given
row,SMILES,Activity
1,Cl.c1ccc(Cn2cc(COc3ccc(-c4nc5cc(C6=NCCN6)ccc5[nH]4)cc3)nn2)cc1,49.71%
2,CC(C)NC(=N)c1ccc2[nH]c(-c3ccc(OCc4cn(-c5ccc(Cl)cc5)nn4)cc3)nc2c1.Cl,28.89%

# Tested on: A549
# Experiment: Induction of apoptosis in human A549 cells assessed as early apoptotic cells at 2 times antiproliferative IC50 after 48 hrs by Annexin V-FITC/propidium iodide staining based fluorescence microscopic method (reference value: 0.52%)
# Type: functional
# Details: not given
row,SMILES,Activity
1,Cl.c1ccc(Cn2cc(COc3ccc(-c4nc5cc(C6=NCCN6)ccc5[nH]4)cc3)nn2)cc1,27.49%
2,CC(C)NC(=N)c1ccc2[nH]c(-c3ccc(OCc4cn(-c5ccc(Cl)cc5)nn4)cc3)nc2c1.Cl,28.33%

# Tested on: A549
# Experiment: Induction of apoptosis in human A549 cells assessed as necrotic cells at 2 times antiproliferative IC50 after 48 hrs by Annexin V-FITC/propidium iodide staining based fluorescence microscopic method (reference value: 0%)
# Type: functional
# Details: not given
row,SMILES,Activity
1,Cl.c1ccc(Cn2cc(COc3ccc(-c4nc5cc(C6=NCCN6)ccc5[nH]4)cc3)nn2)cc1,6.43%
2,CC(C)NC(=N)c1ccc2[nH]c(-c3ccc(OCc4cn(-c5ccc(Cl)cc5)nn4)cc3)nc2c1.Cl,2.78%

# Tested on: WI-38
# Experiment: Antiproliferative activity against human WI38 cells after 72 hrs by MTT assay
# Type: cell-based
# Details: WI-38, 72 h
# Method in brief: as §2
row,SMILES,IC50
1,N=C(N)c1ccc2[nH]c(-c3ccc(OCc4cn(-c5ccccc5)nn4)cc3)nc2c1,8.08 µM
2,N=C(N)c1ccc2[nH]c(-c3ccc(OCc4cn(-c5ccc(C(F)(F)F)cc5)nn4)cc3)nc2c1,0.52 µM
3,N=C(N)c1ccc2[nH]c(-c3ccc(OCc4cn(-c5ccc(Cl)cc5)nn4)cc3)nc2c1,5.03 µM
4,Cl.c1ccc(Cn2cc(COc3ccc(-c4nc5cc(C6=NCCN6)ccc5[nH]4)cc3)nn2)cc1,6.89 µM
5,N=C(N)c1ccc2[nH]c(-c3ccc(OCc4cn(-c5ccc(I)cc5)nn4)cc3)nc2c1,0.62 µM
6,CC(C)NC(=N)c1ccc2[nH]c(-c3ccc(OCc4cn(-c5ccc(Cl)cc5)nn4)cc3)nc2c1.Cl,8.04 µM
7,Cl.Clc1ccc(Cn2cc(COc3ccc(-c4nc5cc(C6=NCCN6)ccc5[nH]4)cc3)nn2)cc1,5.77 µM

# Tested on: not listed separately
# Experiment: Selectivity ratio of IC50 for human A549 cells to IC50 for human SW620 cells
# Type: functional
# Details: not given
row,SMILES,Ratio IC50
1,Cl.Clc1ccc(Cn2cc(COc3ccc(-c4nc5cc(C6=NCCN6)ccc5[nH]4)cc3)nn2)cc1,>100

# Tested on: HeLa
# Experiment: Antiproliferative activity against human HeLa cells after 72 hrs by MTT assay
# Type: functional, cell-based
# Details: not given
# Method in brief: as §2
row,SMILES,IC50
1,N=C(N)c1ccc2[nH]c(-c3ccc(OCc4cn(-c5ccccc5)nn4)cc3)nc2c1,18.8 µM
2,Cl.c1ccc(Cn2cc(COc3ccc(-c4nc5cc(C6=NCCN6)ccc5[nH]4)cc3)nn2)cc1,6.67 µM
3,CC(C)NC(=N)c1ccc2[nH]c(-c3ccc(OCc4cn(-c5ccc(Cl)cc5)nn4)cc3)nc2c1.Cl,17.5 µM

# Continued, values first:
row,IC50,SMILES
1,0.8 µM,N=C(N)c1ccc2[nH]c(-c3ccc(OCc4cn(-c5ccc(Cl)cc5)nn4)cc3)nc2c1
2,6.45 µM,N=C(N)c1ccc2[nH]c(-c3ccc(OCc4cn(-c5ccc(I)cc5)nn4)cc3)nc2c1
3,0.32 µM,N=C(N)c1ccc2[nH]c(-c3ccc(OCc4cn(-c5ccc(C(F)(F)F)cc5)nn4)cc3)nc2c1
4,5.06 µM,Cl.Clc1ccc(Cn2cc(COc3ccc(-c4nc5cc(C6=NCCN6)ccc5[nH]4)cc3)nn2)cc1

# Tested on: A549
# Experiment: Downregulation of CDK9/CyclinT1 protein expression in human A549 cells at 2 times antiproliferative IC50 after 48 hrs by Western blot method
# Type: functional, cell-based
# Details: not given
# Method in brief: as §1
row,SMILES,Activity
1,Cl.c1ccc(Cn2cc(COc3ccc(-c4nc5cc(C6=NCCN6)ccc5[nH]4)cc3)nn2)cc1,Active
2,CC(C)NC(=N)c1ccc2[nH]c(-c3ccc(OCc4cn(-c5ccc(Cl)cc5)nn4)cc3)nc2c1.Cl,inactive
